# From ChEMBL document CHEMBL3525925, “In vitro studies on the oxidative metabolism of 20(s)-ginsenoside Rh2 in human, monkey, dog, rat, and mouse liver microsomes, and human liver s9” (Drug Metab Dispos, 2012)
# How the values were obtained:
# [1] = Oral bioavailability in Wistar rat at 25 mg/kg; format: ADME, organism-based; settings: in vivo
# [2] = test system: Liver microsome; experiment: Drug metabolism in human liver microsomes assessed as oxidative metabolism at 10 uM in presence of 10 uM ketoconazole CYP3A inhibitor; format: ADME
# Outline: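 Pooled human liver microsomes (1 mg/ml, mixed-gender, 50 donors), 10 µM Rh2, 2 mM NADPH and selective inhibitor in 100 mM potassium phosphate pH 7.4; 37°C, 60 min; ice-cold acetonitrile stop; uninhibited controls; duplicates; formation of M1-2, M1-3 and M1-4+M1-5 quantified by LC/ion-trap MSn.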
# [3] = biological target: T1, Cytochrome P450 2B6 (Homo sapiens, UniProt P20813); experiment: Drug metabolism in human recombinant CYP2B6 mediated oxidative metabolism at 10 uM; format: ADME; settings: recombinant enzyme
# T1 sequence (P20813 whole entry): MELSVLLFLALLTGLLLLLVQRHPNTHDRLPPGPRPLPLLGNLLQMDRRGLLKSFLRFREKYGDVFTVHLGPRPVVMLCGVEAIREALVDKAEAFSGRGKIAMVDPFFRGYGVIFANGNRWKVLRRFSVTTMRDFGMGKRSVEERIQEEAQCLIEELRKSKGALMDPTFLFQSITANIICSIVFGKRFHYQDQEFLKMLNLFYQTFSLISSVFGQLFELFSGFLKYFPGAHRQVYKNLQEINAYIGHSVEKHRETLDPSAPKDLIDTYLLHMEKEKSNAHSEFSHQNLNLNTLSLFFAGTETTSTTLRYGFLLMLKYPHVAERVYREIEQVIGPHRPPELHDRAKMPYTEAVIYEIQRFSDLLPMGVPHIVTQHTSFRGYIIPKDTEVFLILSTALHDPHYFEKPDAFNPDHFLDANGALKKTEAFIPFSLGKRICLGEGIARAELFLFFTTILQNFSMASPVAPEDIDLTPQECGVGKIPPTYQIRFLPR
# Outline: (§1)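 Recombinant human P450 at 50 nM incubated with 10 µM Rh2 and 2 mM NADPH in 100 mM potassium phosphate pH 7.4, 37°C, 60 min; ice-cold acetonitrile stop; duplicates; metabolites detected by LC/ion-trap MSn.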
# [4] = biological target: T2, Cytochrome P450 2C8 (Homo sapiens, UniProt P10632); experiment: Drug metabolism in human recombinant CYP2C8 mediated oxidative metabolism at 10 uM; format: ADME; settings: recombinant enzyme; outline: as §1
# T2 sequence (P10632 whole entry): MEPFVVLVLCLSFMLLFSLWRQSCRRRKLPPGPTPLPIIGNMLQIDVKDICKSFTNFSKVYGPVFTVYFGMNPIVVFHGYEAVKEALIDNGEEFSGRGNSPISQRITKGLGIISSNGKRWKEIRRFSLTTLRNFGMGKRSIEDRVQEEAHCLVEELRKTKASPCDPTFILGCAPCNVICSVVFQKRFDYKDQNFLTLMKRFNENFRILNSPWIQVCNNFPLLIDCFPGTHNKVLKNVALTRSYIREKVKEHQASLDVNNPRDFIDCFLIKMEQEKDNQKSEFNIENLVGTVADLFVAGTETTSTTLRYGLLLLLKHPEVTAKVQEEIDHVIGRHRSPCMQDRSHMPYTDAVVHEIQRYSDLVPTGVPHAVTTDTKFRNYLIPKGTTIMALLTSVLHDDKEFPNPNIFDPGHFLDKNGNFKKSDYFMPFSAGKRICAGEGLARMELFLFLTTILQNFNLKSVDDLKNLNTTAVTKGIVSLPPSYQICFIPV
# [5] = biological target: Cytochrome P450 2C19 (Homo sapiens, UniProt P33261); experiment: Drug metabolism in human recombinant CYP2C19 mediated oxidative metabolism at 10 uM; format: ADME; settings: recombinant enzyme; outline: as §1
# Cytochrome P450 2C19, sequence (P33261 whole entry): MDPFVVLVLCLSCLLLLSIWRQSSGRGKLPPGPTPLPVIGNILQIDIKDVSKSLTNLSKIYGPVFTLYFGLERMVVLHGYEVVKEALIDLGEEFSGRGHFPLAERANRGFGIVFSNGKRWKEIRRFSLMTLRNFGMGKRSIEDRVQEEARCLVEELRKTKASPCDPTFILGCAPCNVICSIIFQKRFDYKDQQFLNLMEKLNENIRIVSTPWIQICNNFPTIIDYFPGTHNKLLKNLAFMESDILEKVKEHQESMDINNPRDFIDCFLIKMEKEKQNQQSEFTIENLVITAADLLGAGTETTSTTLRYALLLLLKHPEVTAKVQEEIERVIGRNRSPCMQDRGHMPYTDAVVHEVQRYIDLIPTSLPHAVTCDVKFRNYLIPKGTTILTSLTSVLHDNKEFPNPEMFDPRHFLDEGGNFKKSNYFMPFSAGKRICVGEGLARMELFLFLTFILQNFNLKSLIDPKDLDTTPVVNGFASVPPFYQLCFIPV
# [6] = biological target: T3, Cytochrome P450 4A11 (Homo sapiens, UniProt Q02928); experiment: Drug metabolism in human recombinant CYP4A11 mediated oxidative metabolism at 10 uM; format: ADME; settings: recombinant enzyme; outline: as §1
# T3 sequence (Q02928 whole entry): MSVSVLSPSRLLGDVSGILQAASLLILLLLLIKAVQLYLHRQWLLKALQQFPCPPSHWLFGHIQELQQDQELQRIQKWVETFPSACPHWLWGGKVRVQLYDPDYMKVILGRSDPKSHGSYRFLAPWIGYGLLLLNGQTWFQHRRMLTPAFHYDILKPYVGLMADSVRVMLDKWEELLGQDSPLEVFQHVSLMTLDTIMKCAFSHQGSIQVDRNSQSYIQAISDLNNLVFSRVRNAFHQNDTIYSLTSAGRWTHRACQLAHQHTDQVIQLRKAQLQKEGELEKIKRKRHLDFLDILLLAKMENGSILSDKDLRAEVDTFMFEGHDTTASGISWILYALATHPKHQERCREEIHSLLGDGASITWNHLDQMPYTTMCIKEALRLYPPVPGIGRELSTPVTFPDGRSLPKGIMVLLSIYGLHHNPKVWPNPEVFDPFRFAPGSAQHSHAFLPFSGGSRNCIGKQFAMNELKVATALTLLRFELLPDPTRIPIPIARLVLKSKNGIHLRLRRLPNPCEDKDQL
# [7] = Drug metabolism in cynomolgus monkey liver microsomes assessed as (24S,25)-epoxydamma-rane-12,20-diol-3-beta-D-glucopyranoside formation at 10 uM after 1 hr by LC/MS analysis in presence of GSH; format: ADME, Macaca fascicularis
# Outline: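 Male cynomolgus monkey liver microsomes (1 mg/ml) with 10 µM Rh2, 2 mM GSH and 2 mM NADPH in 100 mM potassium phosphate pH 7.4, 37°C, 60 min after 3 min preincubation; microsomes start reaction; ice-cold acetonitrile stop; no-NADPH controls; duplicates; LC/ion-trap MSn detection.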
smiles,measurement,setting,value
CC(C)=CCC[C@](C)(O)[C@H]1CC[C@]2(C)[C@@H]1[C@H](O)C[C@@H]1[C@@]3(C)CC[C@H](O[C@@H]4O[C@H](CO)[C@@H](O)[C@H](O)[C@H]4O)C(C)(C)[C@@H]3CC[C@]12C [GINSENOSIDE RH2],bioavailability,[1],28%
same,Drug metabolism,[2],metabolite_not_detected
same,Drug metabolism,[3],metabolite_not_detected
same,Drug metabolism,[4],metabolite_not_detected
same,Drug metabolism,[5],metabolite_not_detected
same,Drug metabolism,[6],metabolite_not_detected
same,Drug metabolism,[7],metabolite_detected
